# Laboratory results from ChEMBL document CHEMBL3259708, “Thienoquinolines as novel disruptors of the PKCε/RACK2 protein-protein interaction” (J Med Chem, 2014).
# pIC50: −log10 of the molar value.
# Assays:
# [1] = molecular target: T1, Protein kinase C epsilon type (Homo sapiens) (UniProt Q02156); experiment: (§1) Inhibition of recombinant PKCepsilon (unknown origin)-MBP-tagged RACK2 interaction after 1 hr by ELISA-based assay relative to untreated control; set-up: residual binding, % of control: concentration or dose not given beside the values; details: values are per cent of control
# T1 sequence (whole entry): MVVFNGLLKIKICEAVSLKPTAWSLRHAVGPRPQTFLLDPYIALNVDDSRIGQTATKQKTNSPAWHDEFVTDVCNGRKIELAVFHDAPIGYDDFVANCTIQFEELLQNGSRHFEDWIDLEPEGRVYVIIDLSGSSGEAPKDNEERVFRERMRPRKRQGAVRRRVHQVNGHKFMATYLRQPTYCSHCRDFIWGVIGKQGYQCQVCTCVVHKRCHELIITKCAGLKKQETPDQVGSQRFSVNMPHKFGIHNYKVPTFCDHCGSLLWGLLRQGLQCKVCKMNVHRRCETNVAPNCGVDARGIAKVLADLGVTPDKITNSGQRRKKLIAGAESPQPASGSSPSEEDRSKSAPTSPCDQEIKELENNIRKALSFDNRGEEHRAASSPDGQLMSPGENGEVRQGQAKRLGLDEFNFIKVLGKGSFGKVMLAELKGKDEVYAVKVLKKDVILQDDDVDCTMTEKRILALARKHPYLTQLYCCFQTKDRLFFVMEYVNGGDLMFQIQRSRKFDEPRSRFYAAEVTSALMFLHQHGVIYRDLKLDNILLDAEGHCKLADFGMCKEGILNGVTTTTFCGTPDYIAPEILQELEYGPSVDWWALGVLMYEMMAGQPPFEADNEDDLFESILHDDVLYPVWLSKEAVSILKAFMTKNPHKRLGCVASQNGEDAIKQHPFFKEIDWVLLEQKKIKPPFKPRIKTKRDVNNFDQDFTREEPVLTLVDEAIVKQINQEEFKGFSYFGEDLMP
# In short: (§2)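 ELISA: plates coated with 100 ng recombinant PKCε in 20 mM Tris-HCl/100 mM NaCl pH 7.5 overnight at 4 °C, blocked with 3% BSA; PKCε activated 10 min at 30 °C with 60 μg/mL phosphatidylserine and 100 nM TPA; RACK2-MBP preincubated with agent 30 min, then 500 ng added for 1 h binding; anti-RACK2/HRP detection, ABTS at 420 nm; four experiments, quadruplicates, normalized to control; IC50 via CalcuSyn.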
# [2] = molecular target: T2, Protein kinase C epsilon type (Homo sapiens, UniProt Q02156); experiment: as §1; in short: as §2
# T2 sequence (Q02156 whole entry): T1 sequence (whole entry)
Molecule,"residual binding, % of control [1] [%]",pIC50 [2]
COC(=O)c1cccc(NC(=O)c2sc3nc4cc5c(cc4cc3c2N)OCCO5)c1,90.9,–
COC(=O)c1cccc(NC(=O)c2sc3nc4cc5c(cc4cc3c2N)OCO5)c1,30.8,–
H-EAVSLKPT-OH,–,5.99
COc1ccc2cc3c(N)c(C(=O)Nc4c(C)cccc4C)sc3nc2c1,60.8,–
H-EAVSLKPTRRRRRRR-OH,–,5.99
CC(O)c1cccc(NC(=O)C2Sc3nc4cc5c(cc4cc3C2N)OCCO5)c1 (configuration not stated),102,–
CCOc1ccc2nc(NC(=O)c3sc4nc5cc(OC)ccc5cc4c3N)sc2c1,37.7,4.59
COc1ccc2nc3sc(C(=O)Nc4ccc(N5CCOCC5)cc4)c(N)c3cc2c1,32.9,–
CCOC(=O)c1cccc(NC(=O)c2sc3nc4ccc(OC)cc4cc3c2N)c1,29.6,–
Nc1c(C(=O)Nc2cccc(Cl)c2Cl)sc2nc3cc4c(cc3cc12)OCCO4,57.6,–
CC(=O)c1ccc(NC(=O)c2sc3nc4cc5c(cc4cc3c2N)OCCO5)cc1,22.8,–
